Source: PubChem BioAssay (several laboratories)
MT stabilizer: microtubule stabilizers in HeLa cells, primary screen, imaging, high-content imaging; HeLa tubulin immunostaining HCS, 24 h; share of cells brighter than vehicle mean+2SD; % tubulin-high responders, % at 10 µM; actives 0.83% (n = 200,000); AID 2205, 2009;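 active means plate Z-score above 3 for both tubulin-high and condensed-nucleus cell shares, with cell loss under 80%, at 10 µM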;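 further: anti alpha tubulin signal scored within the nucleus-defined area of each cell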
Insulin prom up: insulin promoter activators in MIN6 cells, imaging, high-content screening, mouse beta cells; z-score at 5 µM; actives 0.3% (n = 190,000); MIN6 insulin promoter-GFP reporter; stronger effect = higher value;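 active means z-score above 3 at 5 µM with at least 500 cells counted in the well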
Wee1 degr inh: Wee1 degradation inhibitors, primary screen, cell-based, HeLa, Wee1K328M-luciferase, luminescence. Wee1-like protein kinase (Homo sapiens), P30291. HeLa Luc-Wee1K328M stability; 100% = proteasome inhibitor MG132 effect. reporter increase, % at 5 µM. actives 1.2% (n = 220,000). AID 1321, 2008;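 active means activation above the mean of all tested compounds plus 3 SD, set per screening run, cut at about 8.8% in these data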;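 further: cells exposed to compound for 20 h before luminescence read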
Target sequence (P30291 whole entry K328M): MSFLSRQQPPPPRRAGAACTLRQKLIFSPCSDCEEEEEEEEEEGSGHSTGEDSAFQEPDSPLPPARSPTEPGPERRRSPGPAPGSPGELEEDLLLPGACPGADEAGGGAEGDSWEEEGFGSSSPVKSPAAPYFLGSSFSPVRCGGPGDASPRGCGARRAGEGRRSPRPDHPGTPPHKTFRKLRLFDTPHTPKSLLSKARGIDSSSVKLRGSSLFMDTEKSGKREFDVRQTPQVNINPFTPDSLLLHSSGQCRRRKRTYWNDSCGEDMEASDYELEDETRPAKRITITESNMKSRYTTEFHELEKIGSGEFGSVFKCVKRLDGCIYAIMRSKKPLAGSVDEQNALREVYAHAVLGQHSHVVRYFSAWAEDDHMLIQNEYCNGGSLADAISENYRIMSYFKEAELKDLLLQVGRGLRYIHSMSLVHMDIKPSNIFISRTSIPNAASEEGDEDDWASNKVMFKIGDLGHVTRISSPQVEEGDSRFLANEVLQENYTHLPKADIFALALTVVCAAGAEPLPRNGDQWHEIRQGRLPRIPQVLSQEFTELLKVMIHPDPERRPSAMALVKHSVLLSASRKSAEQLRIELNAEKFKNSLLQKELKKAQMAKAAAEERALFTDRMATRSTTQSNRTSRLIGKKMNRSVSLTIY
Autophagy HCS: autophagy modulators in MEF cells, primary screen, imaging, high-content, MEF GFP-LC3; calls only at 10 µM (by protocol); AID 463193, 2010; MEF GFP-LC3 puncta imaging; test concentration mostly 10 µM; actives 0.98% (n = 190,000);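 active means percentage of spot-positive cells more than 3 SD above its plate mean, without a fluorescence outlier flag or 80% toxicity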
b-catenin transl: modulators of beta-catenin nuclear translocation, primary screen, imaging, HeLa cells, immunofluorescence, high-content. nuclear translocation activity, % at 5 µM. actives 0.3% (n = 190,000). AID 1665, 2009;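 active means nuclear translocation activity above 50% at 5 µM, with a well cell count of 50 or more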;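 further: per-cell ratio of nuclear to cytoplasmic median beta-catenin stain intensity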
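Test system: HeLa cells, endogenous beta-catenin; Compound: single 5 µM dose plus 0.02–20 µM confirmation series; Times: compound exposure 24 h at 37°C; Signal: fluorescence imaging of beta-catenin antibody stain plus DAPI; Read-out: % activation, nuclear-to-cytoplasmic median beta-catenin signal ratio per cell.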
Numbers stand for hits; – = inactive; ? = inconclusive; · = not tested or not shown; + = active, no number. Compounds with a hit are over-represented: about 2.9% of the library has one in this group of screens.

SMILES	MT stabilizer	Insulin prom up	Wee1 degr inh	Autophagy HCS	b-catenin transl
COc1cc(C(=O)OCC(=O)NC(=O)C2CCCCC2)ccc1OC(F)F	–	–	9.8	–	–
Cc1cccc(CN2CCN(Cc3nc4c(s3)CCCC4)CC2CCO)n1 (stereo not given)	–	–	–	–	–
CN(C)c1nc(N)nc(/C(C#N)=C/C2CC3C=CC2C3)n1 (stereo not given)	–	3	–	–	–
CSc1ccc(CN(C)Cc2nc3ccccc3c(=O)[nH]2)cc1	·	–	–	·	–
C(=C\c1ccco1)/C=N/n1cnnc1	–	·	9.7	–	·
CN(C)c1ccc(/C=N/NC(=S)NCc2ccccc2)cc1	–	–	–	–	–
CC(Oc1ccc(Cl)cc1Cl)C(=O)Nc1ccncc1 (stereo not given)	56.1	–	–	–	52.4
COC(=O)/C=C/c1ccc2c(c1)OCO2	–	–	–	–	–
O=C(NC(=S)N1CCN(c2ccc([N+](=O)[O-])cc2)CC1)c1ccccc1F	–	–	–	–	–
Oc1ccc(-c2csc(-c3cccnc3)n2)c(O)c1	12.0	–	–	–	–
Cc1c(C(=O)OC2CCCC2)[nH]c2c1C(=O)CC(c1ccco1)C2 (stereo not given)	–	–	–	+	132
Cc1cc(C)n(-c2nc3c(c(=O)[nH]c(=O)n3C)n2CCc2ccccc2)n1	40.9	–	–	–	–
O=C(O/N=C(\c1ccccc1)c1ccncc1)c1ccccc1Cl	–	–	9.6	–	–
Cc1ccc(S(=O)(=O)N2CCOC2CNC(=O)C(=O)NCc2ccncc2)cc1 (stereo not given)	·	–	–	·	–
Cc1ccc(C)c(NC(=S)Nc2ccc(S(=O)(=O)Nc3ncccn3)cc2)c1	–	·	–	+	–
Cc1cccc(OCCCC(=O)Nc2nc3ccccc3[nH]2)c1	–	–	–	+	–
CN1CCN(Cn2cc(/C=C/C(=O)c3ccccc3)c3ccccc32)CC1	–	–	10.2	–	–
COc1cccc(N2CCN(c3ncnc4c3[nH]c3ccccc34)CC2C)c1 (stereo not given)	–	?	–	–	–
CCOc1ccc(Cc2noc3c2C(=O)CC(C)(C)C3)cc1OCC	–	–	–	–	–
C=CCOC(=O)c1[nH]c2c(c1C)C(=O)CC(c1ccco1)C2 (stereo not given)	–	–	–	–	89
COc1ccccc1C1CC(c2ccco2)=NN1S(C)(=O)=O (stereo not given)	–	·	–	–	–
COc1cc(/C=N/Nc2snc(SC)c2C#N)ccc1O	49	–	–	–	–
Cc1noc(NC(=O)c2c(-c3c(Cl)cccc3Cl)noc2C)c1[N+](=O)[O-]	·	–	8.9	·	–
CCOC(=O)/C=c1\s/c(=C\c2ccc3cc(OC)ccc3c2)c(=O)n1CC(=O)NCC1CCCO1 (stereo not given)	–	–	–	+	–
COC(=O)Oc1nsnc1N1CCOCC1	–	·	–	–	–
SMILES	MT stabilizer	Insulin prom up	Wee1 degr inh	Autophagy HCS	b-catenin transl
CCOC(=O)/C(N=Nc1ccc2c(c1)OCO2)=C(\C)O	–	–	–	–	–
Cc1ccnc(NC(=O)C(C)n2cc([N+](=O)[O-])cn2)c1 (stereo not given)	–	–	–	–	–
COc1cccc2cc(C(=O)c3ccc([N+](=O)[O-])cc3)oc12	–	–	–	–	–
C[C@@H](C(=O)OCn1nnc2ccccc2c1=O)N1C(=O)C2CCCCC2C1=O (stereo not given in full)	–	–	–	–	–
Cc1ccc(NC(=S)Nc2ccc(S(=O)(=O)Nc3ncccn3)cc2)c(C)c1	·	–	–	·	–
Cc1c(C(=O)N(C)C)sc(NC(=O)c2cccc([N+](=O)[O-])c2)c1C#N	–	·	10.2	–	–
COc1ccccc1C1CC(=O)NC(SCC(=O)Nc2ccccc2)=C1C#N (stereo not given)	–	–	–	–	–
CCOC(=O)c1nc2sc3c(c2c(=O)[nH]1)CCCC3	–	–	–	–	–
Cc1cccc(-c2ncc(CN3CCCC(CO)(Cc4ccccc4C)C3)cn2)c1 (stereo not given)	–	3.13	–	–	–
Cc1cc2occ(CC(=O)NC3=NCCS3)c2cc1C(C)C	–	·	–	+	–
O=C(O)CCCC(=O)N1N=C(c2ccccc2)CC1c1cccs1 (stereo not given)	·	–	–	·	–
